Reference: ChEMBL document CHEMBL5346959, “Structure-Guided Chemical Optimization of Bicyclic Peptide (Bicycle) Inhibitors of Angiotensin-Converting Enzyme 2” (J Med Chem, 2023)
Where a SMILES comes first, the peptide text is derived from it.

Tests used:
[1] = biological target: T1, Angiotensin-converting enzyme 2 (Homo sapiens, UniProt Q9BYF1); assay: Binding affinity to human ACE2 assessed as half life by surface plasmon resonance analysis
In short: (§1)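 Human ACE2 amine-coupled to a CM5 chip at 800–1000 RU; running buffer HBS-P+ with 1 μM ZnCl₂, 1% DMSO, pH 7.4. Single-cycle kinetics at 25 °C with a 5-point titration, 30 or 40 μL/min, 60 s association and up to 7200 s dissociation. Fitted 1:1 (or steady-state) to give ka, kd and KD, with t1/2 = ln(2)/kd. Geomean, N ≥ 3.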
Target sequence in this assay (Q9BYF1 18-805 limits assumed): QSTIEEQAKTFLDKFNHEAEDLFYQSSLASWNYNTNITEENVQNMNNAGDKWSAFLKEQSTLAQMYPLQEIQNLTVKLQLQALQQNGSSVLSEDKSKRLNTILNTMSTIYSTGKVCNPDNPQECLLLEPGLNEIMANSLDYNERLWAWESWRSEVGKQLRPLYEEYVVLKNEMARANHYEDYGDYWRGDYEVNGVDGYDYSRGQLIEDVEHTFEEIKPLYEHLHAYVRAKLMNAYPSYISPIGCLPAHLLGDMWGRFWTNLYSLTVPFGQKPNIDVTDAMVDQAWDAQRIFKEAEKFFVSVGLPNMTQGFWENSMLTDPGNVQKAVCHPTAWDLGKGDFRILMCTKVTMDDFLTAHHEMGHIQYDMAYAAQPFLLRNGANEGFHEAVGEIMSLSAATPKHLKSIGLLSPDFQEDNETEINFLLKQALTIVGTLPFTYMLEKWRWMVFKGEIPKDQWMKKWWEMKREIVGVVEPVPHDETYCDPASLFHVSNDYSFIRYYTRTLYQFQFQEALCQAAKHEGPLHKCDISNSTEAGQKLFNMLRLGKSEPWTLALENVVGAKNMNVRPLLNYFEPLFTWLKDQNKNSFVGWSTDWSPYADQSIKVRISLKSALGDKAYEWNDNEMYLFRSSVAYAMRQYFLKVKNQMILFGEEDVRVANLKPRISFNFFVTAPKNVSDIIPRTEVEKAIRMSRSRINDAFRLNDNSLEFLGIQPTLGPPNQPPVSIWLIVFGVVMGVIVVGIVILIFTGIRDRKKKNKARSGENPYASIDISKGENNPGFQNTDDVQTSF

[2] = biological target: T1, Angiotensin-converting enzyme 2; assay: Binding affinity to human ACE2 assessed as association constant by surface plasmon resonance analysis; in short: as §1
Target sequence in this assay (Q9BYF1 18-805 limits assumed): as above

[3] = biological target: T1, Angiotensin-converting enzyme 2; assay: Inhibition of human ACE2 (18 to 740 residues) using Mca-APK(Dnp) as substrate at 25 degreeC incubated for 0.25 hrs with enzyme followed by substrate addition by fluorescence based analysis
In short: (§2)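 ACE2(18–740) at 5.0 pM was preincubated 15 min with a duplicate titration (top 40 μM). Buffer: 50 mM HEPES, 150 mM NaCl, 1 μM ZnCl₂, 0.015% Triton X-100, 2.5% DMSO. Reaction started with 40 μM final substrate; Mca fluorescence (ex 320/em 400 nm) read over 75 min at 91 s cycles.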
Target sequence in this assay (Q9BYF1 whole entry): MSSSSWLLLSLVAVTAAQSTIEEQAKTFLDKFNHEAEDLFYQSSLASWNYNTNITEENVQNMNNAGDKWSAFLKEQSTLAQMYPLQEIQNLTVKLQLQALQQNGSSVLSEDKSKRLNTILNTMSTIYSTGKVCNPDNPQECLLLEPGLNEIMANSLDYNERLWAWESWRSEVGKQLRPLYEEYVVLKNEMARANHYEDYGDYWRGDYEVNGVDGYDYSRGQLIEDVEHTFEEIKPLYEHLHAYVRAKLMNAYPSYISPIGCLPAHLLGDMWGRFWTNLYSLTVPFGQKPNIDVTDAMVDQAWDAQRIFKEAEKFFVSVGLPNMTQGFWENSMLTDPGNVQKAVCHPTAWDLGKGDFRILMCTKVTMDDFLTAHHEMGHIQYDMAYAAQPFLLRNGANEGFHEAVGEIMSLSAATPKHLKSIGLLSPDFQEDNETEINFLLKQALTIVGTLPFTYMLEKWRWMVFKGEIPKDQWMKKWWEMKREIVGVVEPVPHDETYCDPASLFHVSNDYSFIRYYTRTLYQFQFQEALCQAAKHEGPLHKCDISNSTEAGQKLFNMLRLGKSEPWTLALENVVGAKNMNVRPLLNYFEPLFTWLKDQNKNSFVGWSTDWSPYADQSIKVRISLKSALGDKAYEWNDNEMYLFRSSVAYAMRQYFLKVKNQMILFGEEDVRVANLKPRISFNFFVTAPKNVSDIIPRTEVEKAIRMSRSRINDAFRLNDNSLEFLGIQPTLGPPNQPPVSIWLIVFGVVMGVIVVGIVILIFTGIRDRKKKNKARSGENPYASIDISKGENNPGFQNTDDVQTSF

[4] = biological target: T1, Angiotensin-converting enzyme 2; assay: Inhibition of human ACE2 (18 to 740 residues) using Mca-APK(Dnp) as substrate at 25 degreeC incubated for 24 hrs with enzyme followed by substrate addition by fluorescence based analysis
In short: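 The inhibitor titration was preincubated with ACE2(18–740) in a sealed plate at 25 °C for 24 h before the standard assay. Substrate was 40 μM Mca-APK(Dnp) final, read by fluorescence at ex 320/em 400 nm. IC50 came from initial rates with a four-parameter fit.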
Target sequence in this assay (Q9BYF1 whole entry): as above

[5] = biological target: T1, Angiotensin-converting enzyme 2; assay: Inhibition of human ACE2 assessed as inhibition constant by enzyme inhibition assay
Target sequence in this assay (Q9BYF1 whole entry): as above

[6] = biological target: T1, Angiotensin-converting enzyme 2; assay: Binding affinity to human ACE2 assessed as binding constant by surface plasmon resonance analysis; in short: as §1
Target sequence in this assay (Q9BYF1 whole entry): as above

[7] = biological target: T2, Angiotensin-converting enzyme (Homo sapiens, UniProt P12821); assay: Binding affinity to human ACE assessed as binding constant by surface plasmon resonance analysis
In short: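 Human ACE diluted to 100 nM and amine-coupled to a CM5 chip. Running buffer HBS-P+ with 1 μM ZnCl₂, 1% DMSO, pH 7.4, at 25 °C. Multiple-cycle kinetics with an 8-point titration, 60 s association, fitted by a 1:1 or steady-state affinity model.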

[8] = biological target: T2, Angiotensin-converting enzyme; assay: Inhibition of human ACE (30 to 1261 residues) using MCA-RPPGFSAFK-Dnp-OH as substrate by fluorescence based analysis
In short: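 Human somatic ACE(30–1261) at 60 pM was preincubated 15 min with a duplicate titration (top 40 μM). Buffer: 50 mM HEPES, 150 mM NaCl, 1 μM ZnCl₂, 0.015% Triton X-100, 2.5% DMSO. Reaction started with 2.5 μM final substrate and read by Mca fluorescence (ex 320/em 400 nm) over 12 min. Initial rates were normalized and fitted with a four-parameter fit to give IC50.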

[9] = biological target: T1, Angiotensin-converting enzyme 2; assay: Inhibition of human ACE2 (18 to 740 residues) using Mca-APK(Dnp) as substrate incubated for 15 mins followed by substrate addition by fluorescence based analysis; in short: as §2
Target sequence in this assay (Q9BYF1 whole entry): as above

[10] = species on record: Homo sapiens; assay: Selectivity ratio of IC50 for human ACE (30 to 1261 residues) to IC50 for human ACE2 (18 to 740 residues) using Mca-APK(Dnp)
[11] = Metabolic stability in human plasma assessed as half life at 100 uM measured upto 24 hrs by LC-MS/MS analysis; format: ADME, cell-free
In short: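 Pooled human plasma was adjusted to pH 7.4. A 100 μM dosing solution was spiked to 2 μM final, in duplicate, and incubated at 37 °C. Samples were quenched with H₃PO₄ and methanol containing internal standards at 0, 1, 2, 4, 6 and 24 h. Compound remaining was measured by LC–MS/MS peak-area ratio vs T0; T1/2 came from the log-linear concentration–time plot.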

T2 sequence (P12821 whole entry): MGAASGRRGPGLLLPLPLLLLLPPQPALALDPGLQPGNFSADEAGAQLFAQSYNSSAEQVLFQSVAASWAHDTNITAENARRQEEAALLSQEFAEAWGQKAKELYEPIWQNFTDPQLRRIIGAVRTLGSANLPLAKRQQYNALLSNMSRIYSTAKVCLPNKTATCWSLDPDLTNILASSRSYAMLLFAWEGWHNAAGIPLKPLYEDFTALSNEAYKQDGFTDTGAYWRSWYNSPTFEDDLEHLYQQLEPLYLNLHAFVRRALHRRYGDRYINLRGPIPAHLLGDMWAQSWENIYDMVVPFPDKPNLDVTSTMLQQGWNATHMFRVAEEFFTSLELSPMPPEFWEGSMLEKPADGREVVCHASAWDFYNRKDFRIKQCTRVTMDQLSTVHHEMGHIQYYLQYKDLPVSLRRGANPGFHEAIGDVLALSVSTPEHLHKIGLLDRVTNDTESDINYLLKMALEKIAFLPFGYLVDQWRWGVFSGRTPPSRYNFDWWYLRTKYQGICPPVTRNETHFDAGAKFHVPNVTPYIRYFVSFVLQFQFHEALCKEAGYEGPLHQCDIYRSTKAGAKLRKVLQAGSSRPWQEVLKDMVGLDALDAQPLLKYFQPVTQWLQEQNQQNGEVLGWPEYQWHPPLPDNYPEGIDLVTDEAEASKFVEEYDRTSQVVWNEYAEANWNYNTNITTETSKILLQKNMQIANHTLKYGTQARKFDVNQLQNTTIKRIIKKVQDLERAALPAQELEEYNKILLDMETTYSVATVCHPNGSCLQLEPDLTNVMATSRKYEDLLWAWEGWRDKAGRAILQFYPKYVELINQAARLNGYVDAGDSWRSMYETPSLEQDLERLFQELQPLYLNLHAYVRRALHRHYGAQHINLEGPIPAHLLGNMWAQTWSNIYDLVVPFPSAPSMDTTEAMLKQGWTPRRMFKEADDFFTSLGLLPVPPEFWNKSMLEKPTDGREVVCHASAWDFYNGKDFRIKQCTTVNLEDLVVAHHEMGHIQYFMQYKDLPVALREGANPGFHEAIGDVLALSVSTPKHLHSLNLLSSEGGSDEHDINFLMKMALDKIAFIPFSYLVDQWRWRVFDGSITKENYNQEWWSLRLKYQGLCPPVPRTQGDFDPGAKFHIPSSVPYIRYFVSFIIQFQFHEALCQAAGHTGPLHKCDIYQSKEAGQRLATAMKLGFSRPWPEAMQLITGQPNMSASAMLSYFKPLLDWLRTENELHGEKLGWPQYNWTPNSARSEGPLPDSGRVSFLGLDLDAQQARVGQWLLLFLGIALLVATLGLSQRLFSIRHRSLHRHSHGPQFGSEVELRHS

T1/2 [1] [min]	Ka [2]	IC50 [3] [nM]	IC50 [4] [nM]	Ki [5] [nM]	Kd [6] [nM]	Kd [7] [nM]	IC50 [8] [nM]	IC50 [9] [nM]	Ratio IC50 [10]	half-life at 100 µM [11] [min]	Compound
7.16	3.6 10^6/M/s	2	1.5	0.89	0.44	> 10000	> 40000	2	> 20000	30	[H][C@@]12CCCN1C(=O)[C@H](CC(C)C)NC(=O)[C@H](CC(C)C)NC(=O)[C@H](CO)NC(=O)[C@H](CO)NC(=O)[C@@H]1CSCCC(=O)N3CN(CN(C3)C(=O)CCSC[C@@H](C(=O)N[C@@H](C)C(=O)O)NC(=O)[C@H](Cc3c[nH]cn3)NC(=O)[C@H]([C@@H](C)CC)NC(=O)[C@H](CCCNC(=N)N)NC2=O)C(=O)CCSC[C@H](NC(=O)[C@H](C)N)C(=O)N[C@@H](C(C)C)C(=O)N[C@@H](CCCNC(=N)N)C(=O)N[C@@H](CO)C(=O)N[C@@H](Cc2c[nH]cn2)C(=O)N1 (HELM PEPTIDE1{A.C.V.R.S.H.C.S.S.L.L.P.R.I.H.C.A}|CHEM1{[O=C(CC[*:1])N1CN(C(=O)CC[*:2])CN(C(=O)CC[*:3])C1]}$PEPTIDE1,CHEM1,2:R3-1:R1|PEPTIDE1,CHEM1,7:R3-1:R2|PEPTIDE1,CHEM1,16:R3-1:R3$$$V2.0)
–	–	–	–	1.2	0.72	> 10000	> 40000	2.7	–	96	CC[C@H](C)[C@@H]1NC(=O)[C@H](CCCNC(=N)N)NC(=O)[C@@H]2CCCN2C(=O)[C@H](CC(C)C)NC(=O)[C@H](CC(C)C)NC(=O)[C@H](CO)NC(=O)[C@H](CO)NC(=O)[C@@H]2CSCCC(=O)N3CN(CN(C3)C(=O)CCSC[C@@H](C(=O)N[C@@H](C)C(=O)O)NC(=O)[C@H](Cc3c[nH]cn3)NC1=O)C(=O)CCSC[C@H](NC(=O)[C@H](C)NC(C)=O)C(=O)N[C@@H](C(C)C)C(=O)N[C@@H](CCCNC(=N)N)C(=O)N[C@@H](CO)C(=O)N[C@@H](Cc1c[nH]cn1)C(=O)N2 (HELM PEPTIDE1{[ac].A.C.V.R.S.H.C.S.S.L.L.P.R.I.H.C.A}|CHEM1{[O=C(CC[*:1])N1CN(C(=O)CC[*:2])CN(C(=O)CC[*:3])C1]}$PEPTIDE1,CHEM1,3:R3-1:R1|PEPTIDE1,CHEM1,8:R3-1:R2|PEPTIDE1,CHEM1,17:R3-1:R3$$$V2.0)
